Experimental data: PubChem BioAssay
Calls of active or inactive are those of the source.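 How the source made its calls, unless noted: active means viability at or under a set limit in both replicates, limit being median viability minus 3 SD (cut at about 48% in these data, passing the limit was not always enough); inconclusive means at or under the limit in just one replicate; inactive means at or above the limit in both replicates.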

How the values were obtained:
[1] = biological target: Pantothenate synthetase (Mycobacterium tuberculosis (strain ATCC 25618 / H37Rv)) (UniProt P9WIL5); experiment: Coupled enzyme confirmation of inhibitors against recombinant Mtb PanC (AID 375; call rule not given here;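 further: 0% = full reaction with vehicle and 100% = no enzyme background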); settings: coupled enzyme assay; at 10 µM, stronger effect = higher value
[2] = HUVEC growth inhibition – cell-based, human, primary screen (AID 575;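 active means viability at or below 30% in both replicate assays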;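 further: 100% = median of untreated cell wells with 0.1% DMSO on each plate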); settings: HUVEC proliferation, CellTiter-Glo luminescence, 72 h; at 10 µM; stronger effect = lower value
How it was run: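 system = HUVEC primary cells | amount = 1250 cells/well | buffer or medium = supplemented EBM, 2% fetal bovine serum | dosing = single-point 10 µM, DMSO 0.1% final | times = 72 h compound incubation | detection = CTG luminescence | read-out = % viability relative to median vehicle-well signal on each plate | control set = vehicle and MePR control wells | format = collagen-coated 384-well format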

[3] = H69AR cell proliferation blockers – human, duplicate replicates, primary screen (AID 580); settings: H69AR lung tumor cells viability, ATP luminescence, 72 h; at 10 µM; stronger effect = lower value;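 further: 100% = mean luminescence of untreated wells and 0% = no signal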
[4] = MRP1 drug-resistance reversers in H69AR cells – cell-based, doxorubicin co-treatment, pilot screen (AID 601;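 active means viability loss from added drug above about 55%, and viability with drug at most 40%, in both replicates, limit read from the data, passing the limit was not always enough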); settings: CellTiter-Glo, 72 h, at 10 µM; for differential viability (reversal): stronger effect = higher value
[5] = yeast transport mutant growth inhibition pilot in 384-well plates, post-Golgi transport modulator project (AID 636; in the data active means inhibition above about 31%); settings: absorbance 615 nm, about 18 h, stronger effect = higher value
[6] = growth suppression of yeast trafficking mutant, preliminary HTS, modulators of trafficking downstream of Golgi apparatus project, 1536-format plate, OD 615 nm (AID 637; in the data active means inhibition above about 30%); settings: yeast transport mutant growth, absorbance 615 nm, 18 h; stronger effect = higher value
[7] = reduced viability of SK-BR-3 breast cancer cells – cell-based, 24 h, human, pilot screen (AID 572;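 active means viability at or below 10% of carrier control in both of two separate runs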;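 further: compound exposure lasted between 18 and 24 h rather than exactly 24 h; 100% = carrier-treated control wells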); settings: SK-BR-3 viability, CellTiter-Glo luminescence, at 10 µM, stronger effect = lower value
[8] = H69AR cells + 2 uM doxorubicin, measured here: viability with 2 uM doxorubicin, stronger effect = lower value
[9] = H69AR cells, compound alone cytotoxicity

Sequence of Pantothenate synthetase (Mycobacterium tuberculosis (strain ATCC 25618 / H37Rv)) (P9WIL5 whole entry, looked up): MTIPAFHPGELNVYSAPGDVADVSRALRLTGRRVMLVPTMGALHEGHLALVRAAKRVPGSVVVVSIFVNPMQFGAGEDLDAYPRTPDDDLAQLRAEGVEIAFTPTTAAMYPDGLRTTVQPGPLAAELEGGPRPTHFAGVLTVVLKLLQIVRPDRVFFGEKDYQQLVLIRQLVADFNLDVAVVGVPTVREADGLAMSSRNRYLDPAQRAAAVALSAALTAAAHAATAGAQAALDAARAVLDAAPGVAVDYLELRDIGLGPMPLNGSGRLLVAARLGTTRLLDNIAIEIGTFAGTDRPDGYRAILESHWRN

For `O=C(CN1CCN(Cc2cccc(Cl)c2)C1=O)N1CCC2(CC1)OCCO2`, the inhibition [1] was 2% (inactive), the viability [2] was 87.6% (inactive) and the viability [3] was 89.5% (inactive). For the same compound, the differential viability (reversal) ([4]; H69AR cells + 2 uM doxorubicin) was -2.12% (inactive), the viability [4, 8] was 91.7% and the viability [4, 9] was 89.5%. For the same compound, the inhibition [5] was -3.12% (inactive) and the inhibition [6] was -2.7% (inactive).

With `CCC(C(=O)N1CCC2(CC1)OCCO2)c1ccccc1` (configuration not stated) the inhibition [1] was 0% (inactive), the viability [2] was 102% (inactive) and the viability [3] was 93% (inactive). For the same compound, the differential viability (reversal) ([4]; H69AR cells + 2 uM doxorubicin) was 13.2% (inactive), the viability [4, 8] was 79.8% and the viability [4, 9] was 93%. The inhibition [5] was -6.4% (inactive) and the inhibition [6] was 1.43% (inactive).

In the case of `COc1ccc(Cc2nccc3cc(OC)c(OC)cc23)cc1OC`, the inhibition [1] is reported as 0% (inactive), the viability [7] is reported as 88% (inactive) and the viability [2] is reported as 78.6% (inactive). For the same compound, the viability [3] was 81.7% (inactive), the differential viability (reversal) ([4]; H69AR cells + 2 uM doxorubicin) was -0.28% (inactive) and the viability [4, 8] was 82%. The viability [4, 9] was 81.7%, the inhibition [5] was 0.39% (inactive) and the inhibition [6] was -2.5% (inactive).

In the case of `C[N+]1(C)CCN(c2ccccc2)CC1`, the inhibition [1] is reported as 8% (inactive), the viability [7] is reported as 118% (inactive) and the viability [2] is reported as 95.8% (inactive). For the same compound, the viability [3] was 84.9% (inactive), the differential viability (reversal) ([4]; H69AR cells + 2 uM doxorubicin) was -12.1% (inactive) and the viability [4, 8] was 97%. For the same compound, the viability [4, 9] was 84.9%, the inhibition [5] was -1.69% (inactive) and the inhibition [6] was 0.5% (inactive).

For `CCOC(=O)c1cc2c(cn1)[nH]c1ccccc12`, the inhibition [1] was 6% (inactive), the viability [7] was 122% (inactive) and the viability [2] was 89.3% (inactive). The viability [3] was 88% (inactive), the differential viability (reversal) ([4]; H69AR cells + 2 uM doxorubicin) was 3.16% (inactive) and the viability [4, 8] was 84.8%. For the same compound, the viability [4, 9] was 88%, the inhibition [5] was -0.91% (inactive) and the inhibition [6] was -3.17% (inactive).

With `CN1CCN(c2c[nH]c(=O)[nH]c2=O)CC1` the inhibition [1] was 0% (inactive), the viability [7] was 110% (inactive) and the viability [2] was 90.6% (inactive). For the same compound, the viability [3] was 96.7% (inactive), the differential viability (reversal) ([4]; H69AR cells + 2 uM doxorubicin) was 5.06% (inactive) and the viability [4, 8] was 91.6%. For the same compound, the viability [4, 9] was 96.7%, the inhibition [5] was -7.53% (inactive) and the inhibition [6] was -6.29% (inactive).
